Assays:
[1] = target: 11-beta-hydroxysteroid dehydrogenase 1 (Homo sapiens) (UniProt P28845); assay: Inhibition of human recombinant 11beta-HSD1 expressed in HEK293 cells assessed as conversion of [1,2-3H]cortisone to cortisol at 1 uM after 10 mins by scintillation counting; format: cell-based
How it was run: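 Lysates of HEK-293 cells (no endogenous 11β-HSD) expressing recombinant human 11β-HSD1. Reduction of [1,2-3H]cortisone to cortisol was run for 10 min at 37 °C with 200 nM cortisone (final) and NADPH as cofactor; solvent ≤0.1%. Reactions were stopped with methanol containing 2 mM unlabeled cortisone and cortisol. Steroids were separated by TLC and counted by scintillation. Three independent experiments.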

[2] = target: 11-beta-hydroxysteroid dehydrogenase 1 (Rattus norvegicus, UniProt P16232); assay: Inhibition of 11beta-HSD1 in rat liver assessed as cortisone level; format: tissue-based
11-beta-hydroxysteroid dehydrogenase 1, sequence (P16232 whole entry): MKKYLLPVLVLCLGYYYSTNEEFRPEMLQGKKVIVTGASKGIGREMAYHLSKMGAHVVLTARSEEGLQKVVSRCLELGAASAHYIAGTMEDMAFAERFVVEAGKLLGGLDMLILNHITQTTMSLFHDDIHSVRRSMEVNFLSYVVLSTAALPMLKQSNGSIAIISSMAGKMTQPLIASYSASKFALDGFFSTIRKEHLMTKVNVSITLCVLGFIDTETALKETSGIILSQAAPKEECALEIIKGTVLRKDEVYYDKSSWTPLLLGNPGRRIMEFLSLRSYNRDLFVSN

11-beta-hydroxysteroid dehydrogenase 1 (Homo sapiens), sequence (P28845 whole entry, looked up): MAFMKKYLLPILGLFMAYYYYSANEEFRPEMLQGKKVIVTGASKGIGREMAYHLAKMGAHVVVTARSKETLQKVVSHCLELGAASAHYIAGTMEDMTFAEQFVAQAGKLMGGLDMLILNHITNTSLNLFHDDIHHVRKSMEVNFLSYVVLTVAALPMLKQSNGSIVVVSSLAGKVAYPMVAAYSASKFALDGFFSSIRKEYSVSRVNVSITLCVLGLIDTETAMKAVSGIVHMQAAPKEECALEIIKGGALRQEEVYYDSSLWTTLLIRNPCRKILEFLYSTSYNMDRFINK

Structure (SMILES)	inhibition [1] [%]	IC50 [2] [nM]
CC1(C)C(=O)CC[C@]2(C)[C@H]3C(=O)C=C4[C@@H]5C[C@@](C)(C(=O)O)CC[C@]5(C)CC[C@@]4(C)[C@]3(C)CC[C@@H]12	63.8	–
C=CCNC(=O)[C@@]1(C)CC[C@]2(C)CC[C@]3(C)C(=CC(=O)[C@@H]4[C@@]5(C)CC[C@H](O)C(C)(C)[C@@H]5CC[C@]43C)[C@@H]2C1	6.2	–
C#CCNC(=O)[C@@]1(C)CC[C@]2(C)CC[C@]3(C)C(=CC(=O)[C@@H]4[C@@]5(C)CC[C@H](O)C(C)(C)[C@@H]5CC[C@]43C)[C@@H]2C1	10.1	–
CC(=O)O[C@H]1CC[C@]2(C)[C@H]3C(=O)C=C4[C@@H]5C[C@@](C)(C(=O)NN)CC[C@]5(C)CC[C@@]4(C)[C@]3(C)CC[C@H]2C1(C)C	90.9	–
CC(=O)O[C@H]1CC[C@]2(C)[C@H]3C(=O)C=C4[C@@H]5C[C@@](C)(C(=O)O)CC[C@]5(C)CC[C@@]4(C)[C@]3(C)CC[C@H]2C1(C)C	47.1	–
CC1(C)[C@@H](O)CC[C@]2(C)[C@H]3C(=O)C=C4[C@@H]5C[C@@](C)(C(=O)N6CCC(C(=O)O)CC6)CC[C@]5(C)CC[C@@]4(C)[C@]3(C)CC[C@@H]12	19.5	–
CC1(C)[C@@H](OP(=O)(O)O)CC[C@]2(C)[C@H]3C(=O)C=C4[C@@H]5C[C@@](C)(C(=O)O)CC[C@]5(C)CC[C@@]4(C)[C@]3(C)CC[C@@H]12	86	–
CON=C1CC[C@]2(C)[C@H]3C(=O)C=C4[C@@H]5C[C@@](C)(C(=O)O)CC[C@]5(C)CC[C@@]4(C)[C@]3(C)CC[C@H]2C1(C)C	63.2	–
CC(=O)O[C@H]1CC[C@]2(C)[C@H]3C(=O)C=C4[C@@H]5C[C@@](C)(C=NO)CC[C@]5(C)CC[C@@]4(C)[C@]3(C)CC[C@H]2C1(C)C	43.3	–
CC1(C)[C@@H](OC(=O)CCC(=O)O)CC[C@]2(C)[C@H]3C(=O)C=C4[C@@H]5C[C@@](C)(C(=O)O)CC[C@]5(C)CC[C@@]4(C)[C@]3(C)CC[C@@H]12	87.7	–
CC1(C)[C@@H](O[C@H]2O[C@H](C(=O)O)[C@@H](O)[C@H](O)[C@H]2O[C@@H]2O[C@H](C(=O)O)[C@@H](O)[C@H](O)[C@H]2O)CC[C@]2(C)[C@H]3C(=O)C=C4[C@@H]5C[C@@](C)(C(=O)O)CC[C@]5(C)CC[C@@]4(C)[C@]3(C)CC[C@@H]12	63.2	–

Continued, values first:

inhibition [1] [%]	IC50 [2] [nM]	Structure (SMILES)
2.7	–	CC1(C)[C@@H](O)CC[C@]2(C)[C@H]3C(=O)C=C4[C@@H]5C[C@@](C)(C(=O)NCC(=O)O)CC[C@]5(C)CC[C@@]4(C)[C@]3(C)CC[C@@H]12
49.7	–	CC1(C)[C@@H](O)CC[C@]2(C)[C@H]3C(=O)C=C4[C@@H]5C[C@@](C)(C(=O)O)CC[C@]5(C)CC[C@@]4(C)[C@]3(C)CC[C@@H]12 (stereo in doubt; 23)
91.2	–	CC1(C)[C@@H](O)CC[C@]2(C)[C@H]3C(=O)C=C4[C@@H]5C[C@@](C)(C(=O)O)CC[C@]5(C)CC[C@@]4(C)[C@]3(C)CC[C@@H]12 (stereo in doubt; 1)
97.4	–	CC1(C)[C@H](O)CC[C@]2(C)[C@H]3C(=O)C=C4[C@@H]5C[C@@](C)(C(=O)O)CC[C@]5(C)CC[C@@]4(C)[C@]3(C)CC[C@@H]12
32.5	–	CCNC(=O)N(CCCN(C)C)C(=O)[C@@]1(C)CC[C@]2(C)CC[C@]3(C)C(=CC(=O)[C@@H]4[C@@]5(C)CC[C@H](O)C(C)(C)[C@@H]5CC[C@]43C)[C@@H]2C1
–	90	CC1(C)[C@@H](O)CC[C@]2(C)[C@H]3C(=O)C=C4[C@@H]5C[C@@](C)(C(=O)O)CC[C@]5(C)CC[C@@]4(C)[C@]3(C)CC[C@@H]12 (stereo in doubt; 1) [ENOXOLONE]
36	–	CN(C)CCNC(=O)[C@@]1(C)CC[C@]2(C)CC[C@]3(C)C(=CC(=O)[C@@H]4[C@@]5(C)CC[C@H](O)C(C)(C)[C@@H]5CC[C@]43C)[C@@H]2C1
2.9	–	CC1(C)[C@@H](O)CC[C@]2(C)[C@H]3C(=O)C=C4[C@@H]5C[C@@](C)(C(=O)NCCO)CC[C@]5(C)CC[C@@]4(C)[C@]3(C)CC[C@@H]12
